# Paper PMC3927397 (Journal of medicinal chemistry, 2013)
# Legend:
# [1] = biological target: cytoplasmic tyrosine kinase Src (Homo sapiens, UniProt P12931); experiment: Preliminary kinase screen, Src; assay type: biochemical; conditions: small panel of kinases
# IKKβ = conditions: ref 22 (Kasinski et al.); cited from earlier work
# [2] = biological target: receptor tyrosine kinase IGFR (Homo sapiens, UniProt P08069); experiment: Preliminary kinase screen, IGFR; assay type: biochemical; conditions: small panel of kinases
# Chain of receptor tyrosine kinase IGFR (P08069 31-1367): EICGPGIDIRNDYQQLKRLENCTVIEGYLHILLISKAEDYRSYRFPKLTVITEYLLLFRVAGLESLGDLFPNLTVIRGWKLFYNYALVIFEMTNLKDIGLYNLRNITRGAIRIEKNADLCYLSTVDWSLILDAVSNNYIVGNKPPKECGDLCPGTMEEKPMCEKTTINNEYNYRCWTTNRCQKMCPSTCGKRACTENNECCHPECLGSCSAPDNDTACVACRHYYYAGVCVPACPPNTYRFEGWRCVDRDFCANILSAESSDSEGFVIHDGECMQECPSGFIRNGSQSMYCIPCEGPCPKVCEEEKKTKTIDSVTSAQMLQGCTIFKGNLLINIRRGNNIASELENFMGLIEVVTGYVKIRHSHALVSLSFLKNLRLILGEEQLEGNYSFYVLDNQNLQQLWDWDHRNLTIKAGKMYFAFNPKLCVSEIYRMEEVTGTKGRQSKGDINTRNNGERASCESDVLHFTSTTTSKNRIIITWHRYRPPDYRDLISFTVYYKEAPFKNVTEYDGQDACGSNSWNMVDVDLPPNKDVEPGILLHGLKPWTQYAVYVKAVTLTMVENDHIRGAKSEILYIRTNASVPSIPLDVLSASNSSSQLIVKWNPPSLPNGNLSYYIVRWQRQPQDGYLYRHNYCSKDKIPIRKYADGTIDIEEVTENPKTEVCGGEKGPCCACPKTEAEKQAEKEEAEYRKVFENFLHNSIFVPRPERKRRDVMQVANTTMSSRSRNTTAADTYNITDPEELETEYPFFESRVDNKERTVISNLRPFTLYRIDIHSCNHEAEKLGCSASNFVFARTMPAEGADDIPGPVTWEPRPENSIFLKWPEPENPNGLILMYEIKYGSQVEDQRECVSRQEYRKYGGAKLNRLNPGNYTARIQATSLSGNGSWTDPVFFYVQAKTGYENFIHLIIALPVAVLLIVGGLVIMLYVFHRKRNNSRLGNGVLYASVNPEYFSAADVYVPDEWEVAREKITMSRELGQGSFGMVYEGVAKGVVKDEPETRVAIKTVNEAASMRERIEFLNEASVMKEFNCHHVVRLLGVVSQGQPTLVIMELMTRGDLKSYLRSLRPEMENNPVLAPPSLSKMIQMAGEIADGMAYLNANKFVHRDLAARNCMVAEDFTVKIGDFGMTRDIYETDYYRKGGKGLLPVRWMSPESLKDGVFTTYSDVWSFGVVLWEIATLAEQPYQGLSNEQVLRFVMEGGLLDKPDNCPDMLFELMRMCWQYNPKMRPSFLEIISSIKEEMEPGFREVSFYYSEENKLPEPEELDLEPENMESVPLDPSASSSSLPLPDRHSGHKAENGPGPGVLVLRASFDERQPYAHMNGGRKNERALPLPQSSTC
# MEK1 = MEK1 (Homo sapiens, UniProt Q02750); experiment: Z'-LYTE MAP2K1; assay type: biochemical; conditions: preliminary screen, small panel of kinases
# EGFR = EGFR (Homo sapiens, UniProt P00533); experiment: Kinase profile screen at 5 μM, EGFR; assay type: biochemical; conditions: read-out: inhibition of EGFR
# How it was run: (§1)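 Most kinases used the Z'Lyte read-out: a FRET-labelled peptide, protease development, and coumarin/fluorescein emission ratio. Some used Adapta (ADP TR-FRET) or a kinase cascade. Protease- and fluorescence-interference control wells were included. Values above 100% or below 0% were taken as maximal or no inhibition.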
# IKBKB (IKKβ) = biological target: T1, IKBKB (IKKβ) (Homo sapiens, UniProt O14920); experiment: Z'-LYTE in vitro kinase assay, IKKβ; assay type: biochemical; conditions: preliminary screen, small panel of kinases
# T1 sequence (O14920 1-756): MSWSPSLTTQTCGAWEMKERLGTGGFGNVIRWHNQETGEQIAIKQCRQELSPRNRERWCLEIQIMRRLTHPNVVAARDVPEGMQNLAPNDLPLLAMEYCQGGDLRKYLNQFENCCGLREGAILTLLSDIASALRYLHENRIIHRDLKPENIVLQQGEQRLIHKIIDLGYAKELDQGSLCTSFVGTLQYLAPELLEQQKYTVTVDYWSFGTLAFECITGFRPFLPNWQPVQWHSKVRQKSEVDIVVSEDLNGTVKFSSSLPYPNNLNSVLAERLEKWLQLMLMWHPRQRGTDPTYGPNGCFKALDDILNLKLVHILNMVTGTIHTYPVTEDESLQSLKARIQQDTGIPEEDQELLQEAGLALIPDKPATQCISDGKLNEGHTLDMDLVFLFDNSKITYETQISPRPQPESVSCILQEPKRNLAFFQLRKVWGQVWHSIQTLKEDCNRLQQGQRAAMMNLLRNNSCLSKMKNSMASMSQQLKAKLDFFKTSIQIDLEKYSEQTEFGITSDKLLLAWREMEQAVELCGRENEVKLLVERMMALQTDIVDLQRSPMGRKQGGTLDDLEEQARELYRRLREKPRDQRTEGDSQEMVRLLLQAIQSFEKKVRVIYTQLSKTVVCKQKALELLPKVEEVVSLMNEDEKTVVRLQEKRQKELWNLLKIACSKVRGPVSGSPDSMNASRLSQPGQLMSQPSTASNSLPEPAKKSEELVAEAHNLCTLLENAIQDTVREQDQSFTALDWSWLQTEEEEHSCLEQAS
# CDK7 = CDK7 (Homo sapiens, UniProt P50613); experiment: Kinase profile screen at 5 μM, CDK7; assay type: biochemical; conditions: read-out: inhibition of CDK7
# Chain of CDK7 (P50613 whole entry, species assumed): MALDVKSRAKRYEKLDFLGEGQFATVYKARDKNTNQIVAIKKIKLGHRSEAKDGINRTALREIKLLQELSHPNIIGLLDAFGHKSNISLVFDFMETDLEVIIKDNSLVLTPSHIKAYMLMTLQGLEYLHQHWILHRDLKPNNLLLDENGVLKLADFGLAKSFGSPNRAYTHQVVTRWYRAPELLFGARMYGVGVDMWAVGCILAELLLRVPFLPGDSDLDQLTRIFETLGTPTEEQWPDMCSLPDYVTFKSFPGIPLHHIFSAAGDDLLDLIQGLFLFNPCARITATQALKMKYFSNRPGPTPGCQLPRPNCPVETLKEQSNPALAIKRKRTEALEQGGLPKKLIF
# Chain of CDK7 (P51946 whole entry partner, species assumed): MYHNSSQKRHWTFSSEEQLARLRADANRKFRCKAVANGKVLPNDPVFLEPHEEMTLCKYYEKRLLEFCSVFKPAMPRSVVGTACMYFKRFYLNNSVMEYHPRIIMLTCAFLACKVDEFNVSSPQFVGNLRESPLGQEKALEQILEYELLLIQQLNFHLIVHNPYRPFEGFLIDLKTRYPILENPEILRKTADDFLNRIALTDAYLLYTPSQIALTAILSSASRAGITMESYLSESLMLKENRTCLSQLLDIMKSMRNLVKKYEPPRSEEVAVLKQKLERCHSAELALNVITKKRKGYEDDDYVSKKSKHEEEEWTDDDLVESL
# Chain of CDK7 (P51948 whole entry partner, species assumed): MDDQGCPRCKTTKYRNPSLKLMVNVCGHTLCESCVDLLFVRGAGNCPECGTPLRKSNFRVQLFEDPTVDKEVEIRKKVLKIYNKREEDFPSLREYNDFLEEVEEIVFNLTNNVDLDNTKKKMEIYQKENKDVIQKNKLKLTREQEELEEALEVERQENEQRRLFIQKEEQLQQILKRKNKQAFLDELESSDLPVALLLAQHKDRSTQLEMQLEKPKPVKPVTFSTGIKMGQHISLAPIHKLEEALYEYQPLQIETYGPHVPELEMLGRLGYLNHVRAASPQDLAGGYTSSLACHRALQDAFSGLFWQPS
# How it was run: as §1
# CHEK1 = biological target: T2, CHEK1 (Homo sapiens, UniProt O14757); experiment: Kinase profile screen at 5 μM, CHEK1; assay type: biochemical; conditions: read-out: inhibition of CHEK1
# T2 sequence (O14757 1-476): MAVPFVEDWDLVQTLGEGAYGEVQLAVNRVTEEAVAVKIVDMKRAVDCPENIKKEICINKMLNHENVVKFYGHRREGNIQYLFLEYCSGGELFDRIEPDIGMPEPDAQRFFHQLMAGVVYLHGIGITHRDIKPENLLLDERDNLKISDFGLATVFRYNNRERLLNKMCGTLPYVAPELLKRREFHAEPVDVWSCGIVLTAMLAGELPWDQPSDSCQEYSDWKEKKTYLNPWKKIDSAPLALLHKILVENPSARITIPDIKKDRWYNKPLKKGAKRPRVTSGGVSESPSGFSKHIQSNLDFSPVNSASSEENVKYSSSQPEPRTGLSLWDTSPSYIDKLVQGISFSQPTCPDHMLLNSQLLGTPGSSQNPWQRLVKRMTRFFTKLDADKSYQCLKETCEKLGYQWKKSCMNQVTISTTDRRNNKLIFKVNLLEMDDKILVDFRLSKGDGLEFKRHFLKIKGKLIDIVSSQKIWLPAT
# How it was run: as §1
# AKT1 (PKB alpha) = AKT1 (PKB alpha) (Homo sapiens, UniProt P31749); experiment: Z'-LYTE in vitro kinase assay, AKT1; assay type: biochemical; conditions: preliminary screen, small panel of kinases
# PIM1 = PIM1 (Homo sapiens, UniProt P11309); experiment: Kinase profile screen at 5 μM, PIM1; assay type: biochemical; conditions: read-out: inhibition of PIM1
# Chain of PIM1 (P11309 whole entry, species assumed): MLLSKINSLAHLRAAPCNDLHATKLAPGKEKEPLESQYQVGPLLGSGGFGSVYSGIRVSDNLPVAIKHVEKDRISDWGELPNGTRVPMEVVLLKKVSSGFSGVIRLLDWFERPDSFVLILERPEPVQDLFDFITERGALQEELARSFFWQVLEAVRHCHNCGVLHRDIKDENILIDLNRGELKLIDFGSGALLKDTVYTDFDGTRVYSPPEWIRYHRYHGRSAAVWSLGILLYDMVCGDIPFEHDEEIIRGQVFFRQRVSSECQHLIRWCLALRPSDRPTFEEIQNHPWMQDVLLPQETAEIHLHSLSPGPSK
# How it was run: as §1
# panel of 50 kinases = experiment: Kinase profile screen, 50-kinase panel; assay type: biochemical; conditions: 5 μM, of fifty kinases tested
# How it was run: as §1
# PRKCβ1 = PRKCβ1 (Homo sapiens, UniProt P05771); experiment: Kinase profile screen at 5 μM, PRKCβ1; assay type: biochemical; conditions: read-out: inhibition of PRKCβ1
# Chain of PRKCβ1 (P05771 whole entry): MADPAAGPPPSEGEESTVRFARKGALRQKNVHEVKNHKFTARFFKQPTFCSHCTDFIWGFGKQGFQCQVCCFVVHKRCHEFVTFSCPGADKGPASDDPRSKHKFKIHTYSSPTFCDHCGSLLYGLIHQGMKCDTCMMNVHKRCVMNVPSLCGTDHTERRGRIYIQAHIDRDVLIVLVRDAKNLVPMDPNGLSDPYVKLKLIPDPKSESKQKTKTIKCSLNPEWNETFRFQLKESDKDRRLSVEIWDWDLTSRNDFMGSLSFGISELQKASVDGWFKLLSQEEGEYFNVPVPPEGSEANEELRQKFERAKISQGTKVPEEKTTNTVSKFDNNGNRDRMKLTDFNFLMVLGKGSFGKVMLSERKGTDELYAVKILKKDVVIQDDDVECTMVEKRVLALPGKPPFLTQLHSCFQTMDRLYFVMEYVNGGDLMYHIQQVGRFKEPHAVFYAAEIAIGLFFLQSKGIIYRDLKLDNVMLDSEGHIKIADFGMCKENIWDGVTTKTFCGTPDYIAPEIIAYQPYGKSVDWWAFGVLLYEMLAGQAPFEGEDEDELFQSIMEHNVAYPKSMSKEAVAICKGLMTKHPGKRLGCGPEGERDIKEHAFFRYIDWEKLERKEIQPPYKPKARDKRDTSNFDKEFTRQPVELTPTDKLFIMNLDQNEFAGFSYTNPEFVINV
# How it was run: as §1
# IRAK4 = biological target: T3, IRAK4 (Homo sapiens, UniProt Q9NWZ3); experiment: Kinase profile screen at 5 μM, IRAK4; assay type: biochemical; conditions: read-out: inhibition of IRAK4
# T3 sequence (Q9NWZ3 1-460): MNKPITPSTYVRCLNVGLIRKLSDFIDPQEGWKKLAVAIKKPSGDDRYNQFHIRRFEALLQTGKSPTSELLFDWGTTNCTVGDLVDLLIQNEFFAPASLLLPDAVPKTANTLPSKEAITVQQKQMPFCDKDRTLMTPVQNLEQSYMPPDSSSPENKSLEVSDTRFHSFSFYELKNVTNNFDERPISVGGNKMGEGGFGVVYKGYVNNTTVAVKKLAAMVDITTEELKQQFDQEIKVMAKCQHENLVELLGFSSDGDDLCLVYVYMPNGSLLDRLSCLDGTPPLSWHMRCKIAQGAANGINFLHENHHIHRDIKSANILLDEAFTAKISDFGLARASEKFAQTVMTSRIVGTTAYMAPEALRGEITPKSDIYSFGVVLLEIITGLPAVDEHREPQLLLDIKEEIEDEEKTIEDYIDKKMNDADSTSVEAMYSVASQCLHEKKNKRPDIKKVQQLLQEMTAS
# How it was run: as §1
# RAF1 = RAF1 (Homo sapiens, UniProt P04049, Y340D/Y341D); experiment: Z'-LYTE RAF1; assay type: biochemical; conditions: preliminary screen, small panel of kinases
# Chain of RAF1 (P04049 306-648 Y340D/Y341D limits assumed): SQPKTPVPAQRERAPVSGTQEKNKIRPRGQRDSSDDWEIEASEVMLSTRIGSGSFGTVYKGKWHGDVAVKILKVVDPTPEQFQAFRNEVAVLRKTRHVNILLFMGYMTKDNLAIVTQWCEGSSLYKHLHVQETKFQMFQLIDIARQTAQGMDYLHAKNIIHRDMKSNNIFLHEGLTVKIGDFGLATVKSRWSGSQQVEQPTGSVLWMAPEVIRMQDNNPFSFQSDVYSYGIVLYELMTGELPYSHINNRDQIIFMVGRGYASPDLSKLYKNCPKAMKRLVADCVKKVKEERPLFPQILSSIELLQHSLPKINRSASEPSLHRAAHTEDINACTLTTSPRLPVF
# NEK1 = biological target: T4, NEK1 (Homo sapiens, UniProt Q96PY6); experiment: Z'-LYTE in vitro kinase assay, NEK1; assay type: biochemical; conditions: read-out: inhibition of NEK1
# T4 sequence (Q96PY6 1-1258): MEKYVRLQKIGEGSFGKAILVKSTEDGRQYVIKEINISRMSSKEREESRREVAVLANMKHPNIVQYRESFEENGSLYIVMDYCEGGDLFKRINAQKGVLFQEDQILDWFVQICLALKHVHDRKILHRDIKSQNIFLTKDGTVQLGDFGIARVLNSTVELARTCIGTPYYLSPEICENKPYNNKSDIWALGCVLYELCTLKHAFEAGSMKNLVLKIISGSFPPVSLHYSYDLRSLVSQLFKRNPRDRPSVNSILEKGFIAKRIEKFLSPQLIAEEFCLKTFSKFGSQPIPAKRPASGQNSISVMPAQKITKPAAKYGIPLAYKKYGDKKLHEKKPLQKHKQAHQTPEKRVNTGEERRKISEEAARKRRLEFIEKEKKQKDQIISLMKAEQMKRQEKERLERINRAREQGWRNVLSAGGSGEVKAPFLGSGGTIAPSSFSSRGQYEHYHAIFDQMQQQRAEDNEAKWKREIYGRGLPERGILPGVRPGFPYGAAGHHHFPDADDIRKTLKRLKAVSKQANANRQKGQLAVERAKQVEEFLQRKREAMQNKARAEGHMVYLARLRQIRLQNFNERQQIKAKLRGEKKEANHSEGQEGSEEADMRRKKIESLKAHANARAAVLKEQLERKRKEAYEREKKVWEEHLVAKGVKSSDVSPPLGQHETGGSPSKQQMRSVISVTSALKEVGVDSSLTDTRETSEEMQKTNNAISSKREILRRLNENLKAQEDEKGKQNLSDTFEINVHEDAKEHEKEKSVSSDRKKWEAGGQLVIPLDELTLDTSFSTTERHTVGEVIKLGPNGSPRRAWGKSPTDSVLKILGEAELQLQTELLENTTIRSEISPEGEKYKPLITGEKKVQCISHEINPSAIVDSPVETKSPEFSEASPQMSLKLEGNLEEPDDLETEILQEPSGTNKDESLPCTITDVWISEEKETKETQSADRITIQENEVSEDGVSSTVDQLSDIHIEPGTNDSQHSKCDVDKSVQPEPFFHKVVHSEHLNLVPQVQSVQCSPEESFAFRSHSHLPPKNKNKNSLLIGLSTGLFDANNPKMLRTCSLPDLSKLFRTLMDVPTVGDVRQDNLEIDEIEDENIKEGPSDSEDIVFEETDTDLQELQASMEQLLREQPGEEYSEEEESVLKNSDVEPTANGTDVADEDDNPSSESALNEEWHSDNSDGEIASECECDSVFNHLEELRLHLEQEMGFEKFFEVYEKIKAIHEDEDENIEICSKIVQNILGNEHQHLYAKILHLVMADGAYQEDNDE
# AKT2 [3] = biological target: T5, AKT2 (Homo sapiens, UniProt P31751); experiment: Z'-LYTE in vitro kinase assay, AKT2; assay type: biochemical; conditions: preliminary screen, small panel of kinases
# T5 sequence (P31751 whole entry): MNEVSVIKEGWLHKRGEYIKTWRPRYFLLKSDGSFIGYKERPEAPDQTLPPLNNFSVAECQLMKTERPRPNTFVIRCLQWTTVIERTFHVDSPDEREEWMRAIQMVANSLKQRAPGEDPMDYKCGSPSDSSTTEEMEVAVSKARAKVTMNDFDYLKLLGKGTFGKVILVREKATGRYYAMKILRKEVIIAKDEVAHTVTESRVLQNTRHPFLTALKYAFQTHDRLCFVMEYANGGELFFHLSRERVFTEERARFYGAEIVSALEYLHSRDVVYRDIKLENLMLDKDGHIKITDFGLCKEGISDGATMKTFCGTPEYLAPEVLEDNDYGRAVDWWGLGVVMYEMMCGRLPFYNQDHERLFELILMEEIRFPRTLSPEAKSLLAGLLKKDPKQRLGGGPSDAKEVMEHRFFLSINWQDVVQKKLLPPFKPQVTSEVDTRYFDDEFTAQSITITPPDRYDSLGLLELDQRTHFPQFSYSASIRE
# [4] = cited from earlier work
# CDK2 = CDK2 (Homo sapiens, UniProt P24941); experiment: Kinase profile screen at 5 μM, CDK2; assay type: biochemical; conditions: read-out: inhibition of CDK2
# How it was run: as §1
# AKT2 [5] = biological target: T5, AKT2; experiment: ADP Quest enzyme kinetics, Michaelis-Menten global analysis; assay type: biochemical; conditions: varying ATP and inhibitor concentrations
# How it was run: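 Purified recombinant human AKT2 with Crosstide peptide substrate; reactions run 10-90 min using fresh samples at varying ATP and inhibitor concentrations. ADP Quest enzyme-coupled fluorescence gave total ADP, and rates came from ADP formed over time. Rates were fitted by global non-linear regression to Michaelis-Menten competitive (shared Ki and Vmax) and mixed (shared Ki, α) models, with Ki and Vmax >0.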
# ACVR1B = biological target: T6, ACVR1B (Homo sapiens, UniProt P36896); experiment: Kinase profile screen at 5 μM, ACVR1B; assay type: biochemical; conditions: read-out: inhibition of ACVR1B
# T6 sequence (P36896 24-505): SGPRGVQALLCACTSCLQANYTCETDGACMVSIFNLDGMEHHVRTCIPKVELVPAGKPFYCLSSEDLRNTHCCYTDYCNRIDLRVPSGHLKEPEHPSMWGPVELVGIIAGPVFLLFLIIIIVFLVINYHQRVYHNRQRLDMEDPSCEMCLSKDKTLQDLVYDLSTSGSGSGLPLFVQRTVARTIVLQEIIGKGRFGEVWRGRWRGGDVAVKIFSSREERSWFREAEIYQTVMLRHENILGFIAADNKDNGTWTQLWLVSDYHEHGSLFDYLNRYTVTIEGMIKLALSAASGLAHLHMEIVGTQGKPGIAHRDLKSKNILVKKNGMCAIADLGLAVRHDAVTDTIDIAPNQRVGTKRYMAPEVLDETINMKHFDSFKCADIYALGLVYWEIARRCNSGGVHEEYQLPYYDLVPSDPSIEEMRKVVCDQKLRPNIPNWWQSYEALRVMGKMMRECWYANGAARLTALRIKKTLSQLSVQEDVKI
# How it was run: as §1
# KDR (VEGFR2) = KDR (VEGFR2) (Homo sapiens, UniProt P35968); experiment: Z'-LYTE in vitro kinase assay, KDR; assay type: biochemical; conditions: read-out: inhibition of KDR
# Chain of cytoplasmic tyrosine kinase Src (P12931 whole entry): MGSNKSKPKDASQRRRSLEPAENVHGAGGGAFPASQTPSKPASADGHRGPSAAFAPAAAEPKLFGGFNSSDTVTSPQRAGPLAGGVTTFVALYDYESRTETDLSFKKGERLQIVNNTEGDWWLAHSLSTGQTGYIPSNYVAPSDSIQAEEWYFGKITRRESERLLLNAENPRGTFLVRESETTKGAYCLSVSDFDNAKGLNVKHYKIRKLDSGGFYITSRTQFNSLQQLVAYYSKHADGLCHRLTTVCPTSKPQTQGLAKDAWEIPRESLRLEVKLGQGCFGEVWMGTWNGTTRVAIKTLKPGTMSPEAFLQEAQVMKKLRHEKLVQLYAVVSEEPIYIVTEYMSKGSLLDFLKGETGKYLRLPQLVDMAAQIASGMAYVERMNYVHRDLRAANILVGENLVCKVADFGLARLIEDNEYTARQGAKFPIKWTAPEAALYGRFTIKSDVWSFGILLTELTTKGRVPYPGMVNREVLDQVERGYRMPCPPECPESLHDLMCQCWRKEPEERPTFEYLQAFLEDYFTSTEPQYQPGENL
structure (smiles),measurement,setting,value
"O=C1/C(=C/c2ccccc2F)CNC/C1=C\c1ccccc1F [Compound 3, 3,5-bis(2-flurobenzylidene)piperidin-4-one]",inhibition of Src,[1],weak effect
same,mechanism of IKKβ blockade,IKKβ,mixed mechanism
same,inhibition of IGFR,[2],no measurable inhibition
"O=C1/C(=C/c2ccccn2)CNC/C1=C\c1ccccn1 [Compound 4, 3,5-Bis(2-pyridinylmethylidene)-4-piperidone]",inhibition of MEK1,MEK1,moderate inhibition
same,inhibition at 5 µM,EGFR,≤ 10%
same,inhibition of IKKβ,IKBKB (IKKβ),moderate inhibition
same,inhibition at 5 µM,CDK7,≤ 10%
same,inhibition at 5 µM,CHEK1,≥ 85%
same,inhibition of AKT1,AKT1 (PKB alpha),significantly increased blocking action
same,inhibition of Src,[1],weak effect
same,inhibition at 5 µM,PIM1,≤ 10%
same,number of kinases inhibited at ≤40%,panel of 50 kinases,28
same,number of kinases with 40-80% inhibition (modestly blocked),panel of 50 kinases,twelve
same,inhibition at 5 µM,PRKCβ1,≥ 85%
same,inhibition at 5 µM,IRAK4,≤ 10%
same,inhibition of RAF1,RAF1,moderate inhibition
same,inhibition at 5 µM,NEK1,≥ 85%
same,inhibition of AKT2,AKT2 [3],significantly increased blocking action
same,inhibition of IGFR,[2],no measurable inhibition
same,kinase suppression by comparison with curcumin,[4],≥ 10 fold
same,inhibition at 5 µM,CDK2,≤ 10%
same,"α (mixed-model parameter, global analysis of Michaelis-Menten graph)",AKT2 [5],31
same,inhibition at 5 µM,ACVR1B,≤ 10%
same,inhibition at 5 µM,KDR (VEGFR2),≥ 85%
